Here are results for one molecule from publication PMC3013634 (FEMS microbiology letters, 2009).

This assay addresses T1, sPBP 6 (Escherichia coli, UniProt P08506).
T1 sequence (P08506 28-388 limits assumed): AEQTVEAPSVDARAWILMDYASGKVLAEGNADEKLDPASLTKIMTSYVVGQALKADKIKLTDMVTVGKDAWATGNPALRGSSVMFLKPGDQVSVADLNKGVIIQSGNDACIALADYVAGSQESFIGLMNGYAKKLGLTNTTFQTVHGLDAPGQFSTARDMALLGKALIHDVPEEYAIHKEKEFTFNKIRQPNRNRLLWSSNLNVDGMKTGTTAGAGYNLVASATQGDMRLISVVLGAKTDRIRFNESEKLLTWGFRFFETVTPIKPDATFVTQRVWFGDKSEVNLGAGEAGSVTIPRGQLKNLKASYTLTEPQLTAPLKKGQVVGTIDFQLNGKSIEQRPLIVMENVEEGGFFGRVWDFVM
Nature of the assay: acylation rate, fluorescent labelling, SDS-PAGE densitometry. Particulars: covalent; labelled compound; active-site serine acylation; 25-100 μM, 30-120 s. It is filed as binding. The essentials: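 Enzyme (250 μg) was incubated with BOCILLIN FL at 25, 50 or 100 μM for 30–120 s, then run on 12% SDS-PAGE and fluorescence-scanned (488/526 nm). Pseudo-first-order ka came from bound density relative to saturation, and k2/K from the slope of ka versus concentration.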

Regarding `Cc1cc(C)n2c1C=C1C=CC(CCC(=O)Nc3ccc(OCC(=O)N[C@@H]4C(=O)N5[C@@H]4SC(C)(C)[C@@H]5C(=O)[O-])cc3)=[N+]1[B-]2(F)F.[Na+]` [BOCILLIN FL], the “k2/K / M^-1 s^-1” value was 1900 ± 65.5 M⁻¹ s⁻¹.
